Non-standard residues stand in square brackets, D forms with d. Residues, ends and D or L forms follow the SMILES beside them.
What was measured:
Assay type in all cases: functional, cell-based
[1] = biological target: Melanocyte-stimulating hormone receptor (Mus musculus, UniProt Q01727); assay: Agonist activity at mouse melanocortin receptor 1 expressed in HEK293 cells assessed as increase in cAMP accumulation after 2 hrs by AlphaScreen assay
Procedure, shortened: (§1)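 Donor beads and biotin-cAMP in lysis buffer followed for 2 h. The AlphaScreen signal was read. EC50 came from nonlinear least-squares fits, duplicates, at least three independent experiments.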

[2] = biological target: Melanocortin receptor 5 (Mus musculus) (UniProt P41149); assay: Inverse agonist activity at mouse melanocortin receptor 5 expressed in HEK293 cells assessed as decrease in cAMP accumulation at 100 uM after 2 hrs by AlphaScreen assay relative to control; parameters: scale not given: the % may be the effect or the level left
Procedure, shortened: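 Each replicate was normalized to its own signal at 10−10 M (basal). Where no plateau appeared, inverse agonism was reported as percent decrease from basal at 100 μM. Values are from three independent experiments.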

Melanocortin receptor 3 [3] = biological target: T1, Melanocortin receptor 3 (Mus musculus, UniProt P33033); assay: Antagonist activity at mouse melanocortin receptor 3 expressed in HEK293 cells assessed as inhibition of NDP-MSH-induced cAMP accumulation after 2 hrs by AlphaScreen assay; conditions: read-out: pA2 (converted)
Melanocortin receptor 4 [4] = biological target: T2, Melanocortin receptor 4 (Mus musculus, UniProt P56450); assay: Antagonist activity at mouse melanocortin receptor 4 expressed in HEK293 cells assessed as inhibition of NDP-MSH-induced cAMP accumulation after 2 hrs by AlphaScreen assay; conditions: read-out: pA2 (converted)
Melanocortin receptor 4 [5] = biological target: T2, Melanocortin receptor 4; assay: Agonist activity at mouse melanocortin receptor 4 expressed in HEK293 cells assessed as increase in cAMP accumulation after 2 hrs by AlphaScreen assay
Melanocortin receptor 3 [6] = biological target: T1, Melanocortin receptor 3; assay: Agonist activity at mouse melanocortin receptor 3 expressed in HEK293 cells assessed as increase in cAMP accumulation after 2 hrs by AlphaScreen assay
[7] = biological target: Melanocyte-stimulating hormone receptor (Mus musculus) (UniProt Q01727); assay: Agonist activity at mouse melanocortin receptor 1 expressed in HEK293 cells assessed as increase in cAMP accumulation at 100 uM after 2 hrs by AlphaScreen assay relative to control
Procedure, shortened: (§2)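 Cyclic peptides were dissolved in DMSO. Receptor-expressing HEK293 cells in IBMX-containing stimulation buffer (pH 7.4) were stimulated for 2 h at room temperature. cAMP was then detected by competitive AlphaScreen after a 2 h lysis/bead step. […] Values come from at least three independent experiments.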

[8] = biological target: Melanocortin receptor 4 (Mus musculus) (UniProt P56450); assay: Agonist activity at mouse melanocortin receptor 4 expressed in HEK293 cells assessed as increase in cAMP accumulation at 100 uM after 2 hrs by AlphaScreen assay; procedure, shortened: as §2
Melanocortin receptor 5 = Melanocortin receptor 5 (Mus musculus, UniProt P41149); assay: Agonist activity at mouse melanocortin receptor 5 expressed in HEK293 cells assessed as increase in cAMP accumulation after 2 hrs by AlphaScreen assay; procedure, shortened: as §1
[9] = biological target: Melanocortin receptor 3 (Mus musculus) (UniProt P33033); assay: Agonist activity at mouse melanocortin receptor 3 expressed in HEK293 cells assessed as increase in cAMP accumulation at 100 uM after 2 hrs by AlphaScreen assay relative to control; procedure, shortened: as §2
[10] = biological target: Melanocortin receptor 5 (Mus musculus) (UniProt P41149); assay: Inverse agonist activity at mouse melanocortin receptor 5 expressed in HEK293 cells assessed as decrease in cAMP accumulation at 10 nM after 2 hrs by AlphaScreen assay relative to control; parameters: scale not given: the % may be the effect or the level left
Procedure, shortened: (§3)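 In mouse MC5R-HEK293 cells, cAMP was measured by AlphaScreen after 2 h peptide exposure (10−4 to 10−13 M) at room temperature. Each replicate was normalized to its signal at 10−10 M. For sigmoidal curves, percent inverse agonism was the change from basal to the high-concentration plateau. Apparent potency was taken as the curve inflection point. Three independent experiments were run.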

[11] = biological target: Melanocortin receptor 5 (Mus musculus) (UniProt P41149); assay: Inverse agonist activity at mouse melanocortin receptor 5 expressed in HEK293 cells assessed as decrease in cAMP accumulation at 110 nM after 2 hrs by AlphaScreen assay relative to control; parameters: scale not given: the % may be the effect or the level left; procedure, shortened: as §3
[12] = biological target: Melanocortin receptor 5 (Mus musculus) (UniProt P41149); assay: Inverse agonist activity at mouse melanocortin receptor 5 expressed in HEK293 cells assessed as decrease in cAMP accumulation at 150 nM after 2 hrs by AlphaScreen assay relative to control; parameters: scale not given: the % may be the effect or the level left; procedure, shortened: as §3
[13] = biological target: Melanocortin receptor 5 (Mus musculus) (UniProt P41149); assay: Agonist activity at mouse melanocortin receptor 5 expressed in HEK293 cells assessed as increase in cAMP accumulation at 100 uM after 2 hrs by AlphaScreen assay relative to control; procedure, shortened: as §2

Chain of Melanocyte-stimulating hormone receptor (Mus musculus) (Q01727 whole entry, looked up): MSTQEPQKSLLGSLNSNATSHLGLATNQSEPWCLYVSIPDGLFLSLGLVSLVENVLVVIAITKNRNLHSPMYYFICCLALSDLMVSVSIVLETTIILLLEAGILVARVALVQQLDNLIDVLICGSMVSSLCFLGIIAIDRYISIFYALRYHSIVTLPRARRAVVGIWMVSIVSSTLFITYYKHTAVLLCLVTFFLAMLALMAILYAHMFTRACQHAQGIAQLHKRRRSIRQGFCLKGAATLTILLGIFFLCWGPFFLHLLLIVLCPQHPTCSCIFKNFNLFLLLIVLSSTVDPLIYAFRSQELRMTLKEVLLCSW
Chain of Melanocyte-stimulating hormone receptor (Q01727 whole entry): as the sequence (Q01727 whole entry, looked up) above
T2 sequence (P56450 whole entry): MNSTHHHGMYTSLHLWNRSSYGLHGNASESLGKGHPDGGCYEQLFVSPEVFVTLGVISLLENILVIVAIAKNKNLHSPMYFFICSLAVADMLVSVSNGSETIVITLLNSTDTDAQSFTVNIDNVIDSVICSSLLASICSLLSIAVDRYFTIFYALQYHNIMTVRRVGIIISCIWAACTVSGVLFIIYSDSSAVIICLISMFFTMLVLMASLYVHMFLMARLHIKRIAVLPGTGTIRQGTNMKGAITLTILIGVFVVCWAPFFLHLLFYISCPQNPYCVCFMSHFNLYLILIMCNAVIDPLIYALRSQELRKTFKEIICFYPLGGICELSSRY
T1 sequence (P33033 whole entry): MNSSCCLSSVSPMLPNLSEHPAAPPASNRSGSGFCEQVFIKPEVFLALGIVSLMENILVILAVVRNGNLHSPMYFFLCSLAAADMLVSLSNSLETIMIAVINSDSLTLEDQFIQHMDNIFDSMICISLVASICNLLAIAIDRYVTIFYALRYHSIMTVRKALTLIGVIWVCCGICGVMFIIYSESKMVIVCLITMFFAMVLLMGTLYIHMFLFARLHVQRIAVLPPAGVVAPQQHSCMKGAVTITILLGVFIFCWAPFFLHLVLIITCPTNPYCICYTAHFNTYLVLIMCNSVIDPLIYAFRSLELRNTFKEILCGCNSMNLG
Chain of Melanocortin receptor 3 (Mus musculus) (P33033 whole entry): as above
Chain of Melanocortin receptor 5 (Mus musculus) (P41149 whole entry): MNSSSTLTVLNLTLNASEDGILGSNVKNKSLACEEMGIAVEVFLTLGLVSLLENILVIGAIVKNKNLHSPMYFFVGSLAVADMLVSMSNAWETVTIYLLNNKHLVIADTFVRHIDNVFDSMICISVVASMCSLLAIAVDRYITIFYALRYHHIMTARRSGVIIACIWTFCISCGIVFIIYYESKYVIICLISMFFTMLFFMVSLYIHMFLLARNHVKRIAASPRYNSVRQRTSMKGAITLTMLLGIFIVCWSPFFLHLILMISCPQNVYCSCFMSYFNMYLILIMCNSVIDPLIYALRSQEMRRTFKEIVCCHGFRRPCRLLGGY
Chain of Melanocortin receptor 4 (Mus musculus) (P56450 whole entry): as the sequence (P56450 whole entry) above
Chain of Melanocortin receptor 5 (P41149 whole entry): as the sequence (P41149 whole entry) above

Row | Compound | EC50 [1] [µM] | Activity [2] [%] | Kb (Melanocortin receptor 3 [3]) [µM] | Kb (Melanocortin receptor 4 [4]) [µM] | EC50 (Melanocortin receptor 4 [5]) [µM] | EC50 (Melanocortin receptor 3 [6]) [µM] | Activity [7] [%] | Activity [8] [%] | EC50 (Melanocortin receptor 5) [µM] | Activity [9] [%] | Activity [10] [%] | Activity [11] [%] | Activity [12] [%] | Activity [13] [%]
1 | C[C@@H]1NC(=O)[C@H](CC(N)=O)NC(=O)[C@H](Cc2ccccc2)NC(=O)[C@H](Cc2ccccc2)NC(=O)[C@H](CCCNC(=N)N)NC(=O)[C@@H]2CCCN2C(=O)[C@H]2CCCN2C(=O)[C@H](C)NC1=O (cyclo(RFFNAA[dP]P)) | > 100 | 25 | 0.794 | 0.00692 | > 100 | > 100 | – | – | – | – | – | – | – | –
2 | CC(C)C[C@@H]1NC(=O)[C@H](CC(N)=O)NC(=O)[C@H](Cc2ccccc2)NC(=O)[C@H](Cc2ccccc2)NC(=O)[C@H](CCCNC(=N)N)NC(=O)[C@@H]2CCCN2C(=O)[C@H]2CCCN2C(=O)[C@H](Cc2ccccc2)NC1=O | – | – | > 3.16 | 0.661 | – | – | 80 | 25 | > 100 | 25 | – | – | – | –
3 | C[C@@H]1NC(=O)[C@H](Cc2c[nH]cn2)NC(=O)[C@H](Cc2ccccc2)NC(=O)[C@H](Cc2ccccc2)NC(=O)[C@H](CCCNC(=N)N)NC(=O)[C@@H]2CCCN2C(=O)[C@H]2CCCN2C(=O)[C@H](Cc2ccccc2)NC1=O | > 100 | – | 0.347 | – | > 100 | > 100 | – | – | – | – | 15 | – | – | –
4 | N=C(N)NCCC[C@@H]1NC(=O)[C@@H]2CCCN2C(=O)[C@H]2CCCN2C(=O)[C@H](Cc2ccccc2)NC(=O)[C@H](CC(=O)O)NC(=O)[C@H](CC(N)=O)NC(=O)[C@H](Cc2ccccc2)NC(=O)[C@H](Cc2ccccc2)NC1=O (cyclo(RFFNDF[dP]P)) | – | 25 | > 3.16 | > 3.16 | > 100 | > 100 | 65 | – | – | – | – | – | – | –
5 | CC[C@@H]1NC(=O)[C@H](Cc2ccccc2)NC(=O)[C@H](Cc2ccccc2)NC(=O)[C@H](CCCNC(=N)N)NC(=O)[C@@H]2CCCN2C(=O)[C@H]2CCCN2C(=O)[C@H](Cc2ccccc2)NC(=O)[C@H](C)NC1=O | > 100 | – | – | – | > 100 | – | – | – | – | – | – | – | – | –
6 | CC(C)C[C@@H]1NC(=O)[C@H](Cc2ccccc2)NC(=O)[C@H](Cc2ccccc2)NC(=O)[C@H](CCCNC(=N)N)NC(=O)[C@@H]2CCCN2C(=O)[C@H]2CCCN2C(=O)[C@H](Cc2ccccc2)NC(=O)[C@H](C)NC1=O (cyclo(RFFLAF[dP]P)) | > 100 | – | 2 | 0.0457 | > 100 | > 100 | – | – | – | – | – | 20 | – | –
7 | C[C@@H]1NC(=O)[C@H](Cc2c[nH]c3ccccc23)NC(=O)[C@H](Cc2ccccc2)NC(=O)[C@H](Cc2ccccc2)NC(=O)[C@H](CCCNC(=N)N)NC(=O)[C@@H]2CCCN2C(=O)[C@H]2CCCN2C(=O)[C@H](Cc2ccccc2)NC1=O (cyclo(RFFWAF[dP]P)) | – | – | 2 | 0.155 | – | – | 80 | 50 | – | 40 | – | – | 20 | –
8 | C[C@@H]1NC(=O)[C@H](Cc2ccccc2)NC(=O)[C@H](Cc2ccccc2)NC(=O)[C@H](Cc2ccccc2)NC(=O)[C@H](CCCNC(=N)N)NC(=O)[C@@H]2CCCN2C(=O)[C@H]2CCCN2C(=O)[C@H](Cc2ccccc2)NC1=O | > 100 | – | > 3.16 | 0.234 | > 100 | > 100 | – | – | > 100 | – | – | – | – | –
9 | N=C(N)NCCC[C@@H]1NC(=O)[C@@H]2CCCN2C(=O)[C@H]2CCCN2C(=O)[C@H](Cc2ccccc2)NC(=O)[C@H](CCCCN)NC(=O)[C@H](CC(N)=O)NC(=O)[C@H](Cc2ccccc2)NC(=O)[C@H](Cc2ccccc2)NC1=O | – | – | > 3.16 | 0.776 | > 100 | – | 60 | – | – | 45 | – | – | – | 45
